Laboratory results as given in PMC11022290 (Clinical and Translational Science, 2024).
Read-outs that look alike come from different tables or passages of the source.

Legend:
CYP2C:TG haplotype [1] = type: in vivo, human (children aged 6–21 years)
In short: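 Children, fasted ≥4 h, received one proton pump inhibitor dose per visit. 12–14 serum samples were taken to 10 h post-dose and assayed by LC/MS/MS or reverse-phase HPLC. Clearance was dose/AUCtotal (AUClast + Cn/kel), weight-normalized. Genotyping was by TaqMan real-time PCR or NGS panel. Regression on CYP2C19*1 and *17 counts was compared with regression adding CYP2C:TG count. Outcomes were log-transformed as needed, with bootstrap 95% CI.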

CYP2C:TG haplotype [2] = conditions: adults; cited from earlier work
CYP2C:TG haplotype [3] = conditions: cited from earlier work

Row | impact of the CYP2C:TG haplotype on the PK (CYP2C:TG haplotype [1]; PO) | SMILES | impact of CYP2C:TG alleles on CYP2C19 PK or metabolic phenotype (CYP2C:TG haplotype [2]) | CYP2C19 activity associated with CYP2C:TG haplotype, from serum concentrations (CYP2C:TG haplotype [3]) | further results
1 | negligible | Cc1c(OCC(F)(F)F)ccnc1C[S+]([O-])c1nc2ccccc2[nH]1 (stereo not drawn) [lansoprazole] | – | – | Scaled coefficient (95% CI) for CYP2C:TG allele count (CYP2C:TG haplotype [1]; outcome Cmax (adj) scaled to SD 1, oral): 0.24–0.35
2 | negligible | COc1ccnc(C[S+]([O-])c2nc3ccc(OC(F)F)cc3[nH]2)c1OC (stereo not drawn) [pantoprazole] | – | – | impact of the CYP2C:TG haplotype on the PK (CYP2C:TG haplotype [1]; IV): negligible; Scaled coefficient (95% CI) for CYP2C:TG allele count (CYP2C:TG haplotype [1]; outcome Clearance (adj) scaled to SD 1, IV): 0.24–0.35; Scaled coefficient (95% CI) for CYP2C:TG allele count (CYP2C:TG haplotype [1]; outcome Clearance scaled to SD 1, IV): 0.24–0.35; Scaled coefficient (95% CI) for CYP2C:TG allele count (CYP2C:TG haplotype [1]; outcome Cmax scaled to SD 1, oral): 0.24–0.35
3 | – | CN(C)CCCC1(c2ccc(F)cc2)OCc2cc(C#N)ccc21 (stereo not drawn) [citalopram] | No appreciable impact | – | –
4 | – | CN[C@H]1CC[C@@H](c2ccc(Cl)c(Cl)c2)c2ccccc21 [sertraline] | No appreciable impact | increased CYP2C19 activity | –
5 | – | CN(C)CCC[C@@]1(c2ccc(F)cc2)OCc2cc(C#N)ccc21 [escitalopram] | – | increased CYP2C19 activity | metabolism associated with CYP2C:TG haplotype (CYP2C:TG haplotype [3]; activity similar to CYP2C19*17/*17 diplotype): ultrarapid metabolism
